Data set [1] concerns the target Procathepsin L (Homo sapiens) (UniProt P07711). The data set is described as follows: Inhibition of human cathepsin L using Z-phe-Arg-AMC as substrate at 20 uM by FRET-based enzymatic cleavage assay relative to control.
In data set [2] the target is Cathepsin B (Homo sapiens) (UniProt P07858). The data set is described as follows: Inhibition of human cathepsin B using Z-phe-Arg-AMC as substrate at 20 uM by FRET-based enzymatic cleavage assay relative to control.
The next data set has as its system CAPAN-1. The data set is described as follows: Cytotoxicity against human CAPAN-1 cells assessed as inhibition of cell growth incubated for 5 days by MTS assay. The note with it: CAPAN-1, 120 h. (Tetrazolium assays rely on reduction of a dye to a coloured formazan, in cell work by metabolically active cells.)
The subject of the next data set is BXPC-3. The data set is described as follows: Cytotoxicity against human BXPC-3 cells assessed as inhibition of cell growth incubated for 5 days by MTS assay. The note with it: BXPC-3, 120 h.
Data set [3] is described as follows: Thiol reactivity of compound in phosphate buffer with N-acetyl cysteine at pH 7.4 assessed as micheal adduct formation by measuring conversion rate measured after 1 hrs by HPLC-MS analysis. The note with it: pH 7.4, 1 h. It is filed as physicochemical. The gist of the method: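 Compound with 1.1 equiv N-acetylcysteine in PBS pH 7.4 containing 10% ACN, stirred 1 h at 37 °C. The mixture was concentrated under reduced pressure, and consumption of starting material and adduct formation were followed by HPLC-MS.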

Data set [4] has as its system Severe acute respiratory syndrome coronavirus 2. As to the kind of experiment: Inhibition of recombinant SARS-CoV-2 main protease using Dabcyl-KTSAVLQSGFRKME-Edans as substrate assessed as reduction in proteolytic activity at 20 uM preincubated for 10 mins followed by substrate addition and measured after 10 mins by FRET-based enzymatic cleavage assay relative to control. The note with it: time 20.0 min. The gist of the method: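 Recombinant SARS-CoV-2 Mpro at 50 nM final, with 25 µM final substrate and 20 µM final compound, in 20 mM Tris pH 7.5, 0.1 mM EDTA, 1 mM DTT, 200 mM NaCl. Substrate cleavage was followed at 25 °C as rising Edans fluorescence (ex 335/em 493 nm) after release of the Dabcyl quencher.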

Data set [5] can be described thus: Inhibition of recombinant SARS-CoV-2 main protease using Dabcyl-KTSAVLQSGFRKME-Edans as substrate assessed as reduction in proteolytic activity preincubated for 10 mins followed by substrate addition and measured after 10 mins by FRET-based enzymatic cleavage assay. Set-up: species or system Severe acute respiratory syndrome coronavirus 2.
The subject of the next data set is Human coronavirus OC43. As to the kind of experiment: Antiviral activity against HCoV-OC43 infected in human HCT-8 cells preincubated with cell for 1 hrs followed by viral infection and measured after 72 hrs by focus forming reduction assay. It is filed as functional, organism-based. The note with it: Betacoronavirus 1, HCT-8.
Data set [6] in a line: Thiol reactivity of compound in phosphate buffer with N-acetyl cysteine at pH 7.4 assessed as micheal adduct formation by measuring conversion rate measured after 24 hrs by HPLC-MS analysis. It is filed as physicochemical. The note with it: pH 7.4, 24 h.
The nature of data set [7]: Thiol reactivity of compound in phosphate buffer with N-acetyl cysteine at pH 7.4 assessed as micheal adduct formation measured after 24 hrs by 19F-NMR spectroscopic analysis. It is filed as physicochemical. The note with it: pH 7.4, 24 h.

The results in this text go back to ChEMBL document CHEMBL6087409, “Synthesis of α-fluorocinnamate derivatives as novel cathepsin S inhibitors with in vitro antiproliferative activity against pancreatic cancer cells” (Bioorg Med Chem, 2024).

One may read the inhibition as the drop in the measured response relative to a control, in per cent. A word on the IC50: it is the concentration that gives 50% inhibition. One may read the EC50 as the concentration giving half of the maximal effect. Read a low EC50 as higher potency in that assay.

Molecules are shown by their SMILES. Activity calls are given as the source filed them. The calls are words filed in the database; no cut-off is given here.

Sequence of Procathepsin L (Homo sapiens) (P07711 114-333 limits assumed): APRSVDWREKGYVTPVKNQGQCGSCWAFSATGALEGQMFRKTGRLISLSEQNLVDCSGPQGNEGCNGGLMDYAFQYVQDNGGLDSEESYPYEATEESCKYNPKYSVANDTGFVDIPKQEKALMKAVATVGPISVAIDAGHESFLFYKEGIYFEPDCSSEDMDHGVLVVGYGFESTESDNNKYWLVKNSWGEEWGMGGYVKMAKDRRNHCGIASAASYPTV

Turning to `CCOC(=O)/C(F)=C/c1ccc(NC(=O)[C@H](Cc2ccccc2)NC(=O)OCc2c[nH]c3ccccc23)cc1`, the inhibition in [1] worked out at 29%; in [2] it was 20%. Moreover, the half-inhibitory concentration (IC50) with CAPAN-1 stood at 20.8 µM; with BXPC-3 it was 5.79 µM. The Activity in data set [3] was ~ 80%.

For `CCOC(=O)/C(F)=C/c1ccc(NC(=O)[C@H](Cc2ccccc2)NC(=O)OCc2ccccc2)cc1`, the inhibition result in data set [1] is “inactive”. The IC50 was 40.6 µM with CAPAN-1 and 25.9 µM in the data set on BXPC-3.

For the compound `CCOC(=O)/C=C/c1ccc(NC(=O)[C@H](Cc2ccccc2)NC(=O)OCc2c[nH]c3ccccc23)cc1`, in data set [4], the inhibition came to 60%. The IC50 in [5] was 12.4 µM. Moreover, a half-maximal effect in the data set on Human coronavirus OC43 (EC50) was put at 9.14 µM.

Take `CCOC(=O)/C=C/c1ccc(NC(=O)[C@H](Cc2ccccc2)NC(=O)OCc2ccccc2)cc1`: the inhibition in [4] worked out at 40%. The Activity in data set [6] came to 70%.

On to `CCOC(=O)/C(F)=C/c1ccc(N)cc1`, for which the outcome in [7] was Active.

In the case of `CCOC(=O)/C(F)=C/c1ccc(NC(=O)[C@H](Cc2ccccc2)NC(=O)c2cc3ccccc3[nH]2)cc1`, the inhibition entry in data set [1] is “inactive”. In addition, the concentration for half-maximal inhibition (IC50) was 28.3 µM in the data set on CAPAN-1 and 14.1 µM in the data set with BXPC-3.
